Assay [1] can be described thus: inhibitors of TNFa-induced NFkB p65 translocation, primary screen, imaging, HUVEC, MLSMR starter and 10KST1 sets (AID 438;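 active means inhibition above 20% together with a positive visual image hit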;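 further: compound added about 3h40 before a 20 min TNFalpha stimulation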;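 on inhibition: signal is the nuclear over cytoplasmic p65 intensity ratio per well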). Conditions: HUVEC TNFa-induced p65 nuclear translocation; cell count: measured here: nuclei count (cytotoxicity indicator), at 2.08 µM; inhibition: at 2 µM, stronger effect = higher value, 0% TNFa-plus-vehicle, 100% no-TNFa wells.
The nature of assay [2]: inhibitors of mutant huntingtin aggregation, primary screen, imaging, exon1htt(103Q)mCFP cells, high-content imaging (AID 483;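 active means visual image review flags a hit and inhibition of aggregation exceeds 20%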;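 further: compound exposure lasted 3 days before fixation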;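 on nuclei count: percent of the per-plate median nuclei count of sample wells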). Conditions: exon1htt(103Q)mCFP cell line, aggregate imaging, at 2 µM; inhibition of aggregation: stronger effect = higher value; nuclei count: measured here: cell count, toxicity.
Assay [3] in a line: inhibitors of E-selectin induction by TNFa, primary screen, imaging, HUVEC, immunofluorescence, MLSMR starter and 10KST1 sets (AID 487).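 On inhibition: signal is fraction of cell area covered by stained E-selectin grains.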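 On nuclei count: 100% = median nuclei count of all wells on the same plate.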 To be noted: HUVEC TNFalpha-induced E-selectin immunofluorescence imaging, at 2 µM; inhibition: stronger effect = higher value; nuclei count: measured here: cell number, toxicity.
Assay [4] has as its target Voltage-gated potassium channel subunit beta-2 (Rattus norvegicus) (UniProt P62483). Briefly: KvBeta enzyme negative modulators, primary screen, biochemical, NADPH fluorescence (AID 622;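 active means fluorescence slope higher than the sample average by over 3 SD, cut at about -0.22 in these data, passing the limit was not always enough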;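 further: slope of raw intensity against log time taken from 70 to 1610 s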). To be noted: recombinant KvBeta, 4-cyanobenzaldehyde reduction, at 10 µM, stronger effect = higher value.
Assay [5] has the same target. Briefly: KvBeta positive modulators, primary screen, biochemical, NADPH fluorescence (AID 623;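 active means NADPH fluorescence slope more negative than the mean of all samples by about 3 SD, 99.7% confidence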;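 further: fluorescence intensity change per second fitted from 20 to 320 s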). To be noted: Recombinant KvBeta, NADPH fluorescence decrease slope, 10 min; at 10 µM; stronger effect = lower value.
In assay [6] the target is Muscarinic acetylcholine receptor M4 (Homo sapiens) (UniProt P08173). As to the kind of experiment: compounds altering M4/GIRK thallium flux, either direction, primary screen, M4 allosteric agonist project, cell-based, HEK293 M4/GIRK, BTC-AM (AID 625;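 active means fluorescence slope after compound addition differing from the mean of all tested samples at 99.7% confidence, mostly higher but some lower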;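 further: thallium influx through GIRK channels coupled to M4 in HEK293 cells with BTC-AM dye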). To be noted: at 10 µM, actives lie on both sides. The procedure, abridged:
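Material: M4/GIRK1/GIRK2 stable HEK293 cell line. Medium: pH 7.3 thallium assay buffer. Dosing: single compound concentration, 10 µM final. Schedule: 1 h dye loading, 2 min kinetic read. Measured by: kinetic fluorescence with BTC-AM dye. Read-out: post-addition slope, 15–24 s, of baseline-normalized fluorescence. Benchmarks: carbachol and DMSO controls.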

The nature of assay [7]: inhibitors of Sendai virus-induced IRF3 signaling, primary screen, TLR/RLR signaling modifier project, cell-based, Sendai virus stimulus, luciferase, 10K MLSCN set (AID 602276;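 active means inhibition at or above 50% at 10 µM; inactive means inhibition below 50%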;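 further: firefly luciferase from ISG56 promoter only with Renilla not read in this screen; 0% = Sendai virus plus DMSO and 100% = medium plus DMSO without virus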). To be noted: HEK293 RL24 IRF3 luciferase reporter, at 10 µM, stronger effect = higher value.
Assay [8] is described as follows: inhibitors of poly I:C-induced TLR3 signaling, primary screen, cell-based, poly I:C stimulus, luciferase, 10K MLSCN set (AID 602277;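 active means inhibition of the reporter signal at or above 50%; inactive means inhibition below 50%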). To be noted: HEK293-TLR3 RL24 IRF3 luciferase reporter, at 10 µM, stronger effect = higher value. (In general: A reporter such as luciferase makes a cellular process visible.)

Calls of active or inactive are those of the source.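 How the source made its calls, unless noted: active means visually confirmed hit in the image check and inhibition above 20%; inconclusive means visually confirmed hit but inhibition not above 20%; inactive means no visual hit in the image check.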

For orientation: inhibition means the drop in the measured response relative to a control, in per cent.

Chain of Voltage-gated potassium channel subunit beta-2 (Rattus norvegicus) (P62483 whole entry, looked up): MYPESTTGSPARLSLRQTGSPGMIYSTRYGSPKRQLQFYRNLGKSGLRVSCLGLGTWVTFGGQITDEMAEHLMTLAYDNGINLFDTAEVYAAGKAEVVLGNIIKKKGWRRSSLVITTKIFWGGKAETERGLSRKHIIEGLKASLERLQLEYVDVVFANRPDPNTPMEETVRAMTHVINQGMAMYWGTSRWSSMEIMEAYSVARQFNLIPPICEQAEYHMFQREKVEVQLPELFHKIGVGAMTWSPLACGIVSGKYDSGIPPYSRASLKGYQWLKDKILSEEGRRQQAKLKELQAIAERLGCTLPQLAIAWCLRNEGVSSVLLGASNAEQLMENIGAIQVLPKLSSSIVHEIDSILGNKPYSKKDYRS
Chain of Muscarinic acetylcholine receptor M4 (Homo sapiens) (P08173 whole entry, looked up): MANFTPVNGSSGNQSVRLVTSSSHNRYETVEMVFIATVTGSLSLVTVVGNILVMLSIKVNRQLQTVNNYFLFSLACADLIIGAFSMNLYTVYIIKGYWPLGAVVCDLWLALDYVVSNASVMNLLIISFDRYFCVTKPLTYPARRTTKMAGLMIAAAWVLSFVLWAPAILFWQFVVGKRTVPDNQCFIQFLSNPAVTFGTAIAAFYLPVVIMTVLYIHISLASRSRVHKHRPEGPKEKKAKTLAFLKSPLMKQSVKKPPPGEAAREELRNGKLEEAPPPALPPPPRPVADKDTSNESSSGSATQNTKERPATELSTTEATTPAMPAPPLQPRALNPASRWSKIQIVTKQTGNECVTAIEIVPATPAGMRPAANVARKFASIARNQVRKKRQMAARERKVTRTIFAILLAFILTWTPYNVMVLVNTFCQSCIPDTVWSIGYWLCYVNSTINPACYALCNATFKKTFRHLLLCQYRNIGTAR

`COC(=O)c1c(NC(=O)C2CC=CCC2C(=O)O)sc(C(N)=O)c1C` (centres undefined): in assay [1], the cell count was found to be 654. For the same molecule, the inhibition was -2.4% (inactive) in assay [1], -10.1% (inactive) in assay [3], 0.24% (inactive) in assay [7] and 11% (inactive) in assay [8]. The inhibition of aggregation in assay [2] is 7.8% (inactive). In addition, the values for the nuclei count in assay [2] and in assay [3] were 96.4% and 113%, respectively. The fluorescence slope in assay [4] is -0.495 (inactive); in assay [6], 0.00475 (inactive). The NADPH fluorescence slope in assay [5] was -4.4e-05 (inactive).

`COC(=O)C1=C(C)Nc2nnnn2C1c1ccc(Cl)cc1Cl` (centres undefined): the cell count in assay [1] worked out at 433. Besides, the inhibition is 7.3% (inactive) in assay [1], 1.2% (inactive) in assay [3], 13.6% (inactive) in assay [7] and 19.3% (inactive) in assay [8]. In addition, the inhibition of aggregation in assay [2] is -5.9% (inactive). The nuclei count in assay [2] and in assay [3] was 105% throughout. The fluorescence slope was -0.482 (inactive) in assay [4] and 0.0056 (inactive) in assay [6]. In addition, the NADPH fluorescence slope in assay [5] is -4.5e-05 (inactive).

As for `CCN(CC)C(=O)CN(c1cc(Cl)ccc1OC)S(C)(=O)=O`, the cell count in assay [1] was determined as 776. The inhibition in assay [1] is -2.4% (inactive); in assay [3], 41.2% (inactive); in assay [7], 7.69% (inactive); in assay [8], 10.1% (inactive). The inhibition of aggregation in assay [2] was -2.7% (inactive). Also, the nuclei count in assay [2] worked out at 108%; in assay [3], 96%. Further, the fluorescence slope in assay [4] is -0.577 (inactive); in assay [6], 0.00573 (inactive). Further, the NADPH fluorescence slope in assay [5] is 4.8e-07 (inactive).

As for `CCCNS(=O)(=O)c1ccc(OCC(=O)Nc2ccccc2F)cc1`, in assay [1], the cell count was 408. For the same molecule, the inhibition in assay [1] was 8.2% (inactive); in assay [3], -57.2% (inactive); in assay [7], 19.7% (inactive); in assay [8], 15.2% (inactive). Further, the inhibition of aggregation in assay [2] is -23% (inactive). The nuclei count in assay [2] turned out to be 99.5%; in assay [3] it was 100%. Also, the results for the fluorescence slope in assay [4] and in assay [6] were -0.557 (inactive) and 0.00506 (inactive), respectively. Moreover, the NADPH fluorescence slope in assay [5] was -2.6e-05 (inactive).

For the molecule `N#Cc1c(SCC(=O)N2CCOCC2)nsc1SCC(=O)N1CCOCC1`, the cell count in assay [1] stood at 398. Further, the inhibition was -8.5% (inactive) in assay [1], -45% (inactive) in assay [3], 3.35% (inactive) in assay [7] and 4.99% (inactive) in assay [8]. In addition, the inhibition of aggregation in assay [2] was -6.4% (inactive). Also, the nuclei count in assay [2] was 99.1%; in assay [3], 117%. Moreover, the fluorescence slope in assay [4] was -0.565 (inactive); in assay [6] it was 0.0058 (inactive). The NADPH fluorescence slope in assay [5] was -2.7e-05 (inactive).

Turning to `O=C(NC1CCCC1)c1ccc(S(=O)(=O)N2CCCC2)cc1`, the cell count in assay [1] worked out at 452. The inhibition is -8% (inactive) in assay [1], -93.7% (inactive) in assay [3], -19.5% (inactive) in assay [7] and -26.9% (inactive) in assay [8]. The inhibition of aggregation in assay [2] is 1.5% (inactive). Besides, the nuclei count in assay [2] worked out at 104%; in assay [3] it was 120%. In addition, the fluorescence slope in assay [4] was -0.344 (inactive); in assay [6], 0.0102 (inactive). The NADPH fluorescence slope in assay [5] is -1.7e-05 (inactive).

In the case of `Cc1ccc(C)c(S(=O)(=O)NCc2ccc(C(=O)N3CCN(C)CC3)cc2)c1`, the cell count in assay [1] was found to be 328. For the same molecule, the inhibition in assay [1] was 1.1% (inactive); in assay [3], -101% (inactive); in assay [7], 3.27% (inactive); in assay [8], 19.6% (inactive). The inhibition of aggregation in assay [2] is 27.1% (inactive). Moreover, the values for the nuclei count in assay [2] and in assay [3] were 105% and 106%, respectively. Also, the fluorescence slope is -0.332 (inactive) in assay [4] and 0.00527 (inactive) in assay [6]. Further, the NADPH fluorescence slope in assay [5] is -4.8e-05 (inactive).

On to `O=C(OCc1cc2ccccc2[nH]c1=O)c1ccncc1`, for which the cell count in assay [1] stood at 826. For the same molecule, the inhibition was -3.9% (inactive) in assay [1], -66% (inactive) in assay [3], 19.9% (inactive) in assay [7] and 23.1% (inactive) in assay [8]. Further, the inhibition of aggregation in assay [2] is 25.6% (inactive). The nuclei count in assay [2] came out at 104%; in assay [3], 115%. Besides, the fluorescence slope in assay [4] is -0.536 (inactive); in assay [6] it was 0.00554 (inactive). Moreover, the NADPH fluorescence slope in assay [5] was -4.4e-05 (inactive).

Regarding `COc1ccccc1N1CCN(C(=O)c2oc3cc(C)c(C)cc3c2C)CC1`, in assay [1], the cell count stood at 355. For the same molecule, the inhibition in assay [1] is 1.3% (inactive); in assay [3], -46.9% (inactive); in assay [7] it was 21.1% (inactive); in assay [8] it was 15% (inactive). Besides, the inhibition of aggregation in assay [2] is -10.8% (inactive). Besides, the nuclei count in assay [2] came out at 101%; in assay [3], 87.3%. The fluorescence slope in assay [4] is -0.546 (inactive); in assay [6] it was 0.00423 (inactive). In assay [5], the NADPH fluorescence slope is 2.2e-05 (inactive).

As for `CCOc1ccccc1NC(=O)C1CCCN(C(=O)NCc2ccccc2)C1` (centres undefined), in assay [1], the cell count is 684. Further, the inhibition was -7.7% (inactive) in assay [1], -96.5% (inactive) in assay [3], 5.61% (inactive) in assay [7] and -20.5% (inactive) in assay [8]. Besides, the inhibition of aggregation in assay [2] is -15.4% (inactive). Moreover, the nuclei count stood at 114% in assay [2] and 106% in assay [3]. Besides, the fluorescence slope is -0.448 (inactive) in assay [4] and 0.00645 (inactive) in assay [6]. In assay [5], the NADPH fluorescence slope was 8e-05 (inactive).

With `O=C1CC(c2ccco2)CC(O)=C1C=NCC1NCCc2ccccc21` (centres undefined), the cell count in assay [1] was found to be 330. The inhibition was -2.8% (inactive) in assay [1], -123% (inactive) in assay [3], 17.9% (inactive) in assay [7] and 27.2% (inactive) in assay [8]. For the same molecule, in assay [2], the inhibition of aggregation was 5.8% (inactive). Moreover, the figures for the nuclei count in assay [2] and in assay [3] were 94.2% and 125%, respectively. The figures for the fluorescence slope in assay [4] and in assay [6] were -0.511 (inactive) and 0.00572 (inactive), respectively. Besides, the NADPH fluorescence slope in assay [5] is 2.1e-05 (inactive).

Consider `Cc1ccc2nc(SC(C)C(=O)N3CCCC3)[nH]c2c1` (centres undefined), for which the cell count in assay [1] came out at 467. Also, the inhibition in assay [1] was 0% (inactive); in assay [3] it was -59.3% (inactive); in assay [7], -21.2% (inactive); in assay [8], -39.7% (inactive). For the same molecule, the inhibition of aggregation in assay [2] was 9.4% (inactive). Further, the nuclei count was determined as 75.7% in assay [2] and 112% in assay [3]. In addition, the fluorescence slope in assay [4] was -0.478 (inactive); in assay [6] it was 0.00661 (inactive). In assay [5], the NADPH fluorescence slope was 6e-05 (inactive).

Take `CC1(C)Cc2c(sc3ncnc(N)c23)CO1`: the cell count in assay [1] was determined as 545. Moreover, the inhibition is -14.9% (inactive) in assay [1], -122% (inactive) in assay [3], 15.3% (inactive) in assay [7] and 16.7% (inactive) in assay [8]. In addition, in assay [2], the inhibition of aggregation is 5.4% (inactive). The nuclei count amounted to 114% in assay [2] and 108% in assay [3]. For the same molecule, the values for the fluorescence slope in assay [4] and in assay [6] were -0.384 (inactive) and 0.00833 (inactive), respectively. Also, in assay [5], the NADPH fluorescence slope was -2.5e-05 (inactive).

As for `O=C(CCCn1c(=S)[nH]c2ccccc2c1=O)N1CCCCC1`, the cell count in assay [1] amounted to 452. The inhibition was -6.2% (inactive) in assay [1], 1.4% (inactive) in assay [3], -0.408% (inactive) in assay [7] and 6.14% (inactive) in assay [8]. Besides, the inhibition of aggregation in assay [2] is 6.5% (inactive). Further, the values for the nuclei count in assay [2] and in assay [3] were 123% and 106%, respectively. For the same molecule, the fluorescence slope in assay [4] is -0.451 (inactive); in assay [6] it was 0.00588 (inactive). Further, the NADPH fluorescence slope in assay [5] was 2.5e-05 (inactive).

(Values after PubChem BioAssay.)
